Source: ChEMBL document CHEMBL1136635, “Modification of the N-terminus of peptidomimetic protein tyrosine phosphatase 1B (PTP1B) inhibitors: identification of analogues with cellular activity” (Bioorg Med Chem Lett, 2003)

Biological target: Receptor-type tyrosine-protein phosphatase F (Homo sapiens) (UniProt P10586)
Test: Inhibitory activity against phosphatase (LAR) at a concentration of 100 uM
Method in brief: (§1)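 Purified recombinant human enzyme constructs; PTP1B is a C-terminally truncated soluble form, tested alongside LAR and SHP-2. Activity is read as the initial rate of p-nitrophenyl phosphate (pNPP) hydrolysis and reported as percent inhibition. PTP1B is tested at 100, 10 and 1 µM, or 10 and 1 µM in the salicylate series; LAR and SHP-2 at 100 µM.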

Sequence of Receptor-type tyrosine-protein phosphatase F (Homo sapiens) (P10586 whole entry): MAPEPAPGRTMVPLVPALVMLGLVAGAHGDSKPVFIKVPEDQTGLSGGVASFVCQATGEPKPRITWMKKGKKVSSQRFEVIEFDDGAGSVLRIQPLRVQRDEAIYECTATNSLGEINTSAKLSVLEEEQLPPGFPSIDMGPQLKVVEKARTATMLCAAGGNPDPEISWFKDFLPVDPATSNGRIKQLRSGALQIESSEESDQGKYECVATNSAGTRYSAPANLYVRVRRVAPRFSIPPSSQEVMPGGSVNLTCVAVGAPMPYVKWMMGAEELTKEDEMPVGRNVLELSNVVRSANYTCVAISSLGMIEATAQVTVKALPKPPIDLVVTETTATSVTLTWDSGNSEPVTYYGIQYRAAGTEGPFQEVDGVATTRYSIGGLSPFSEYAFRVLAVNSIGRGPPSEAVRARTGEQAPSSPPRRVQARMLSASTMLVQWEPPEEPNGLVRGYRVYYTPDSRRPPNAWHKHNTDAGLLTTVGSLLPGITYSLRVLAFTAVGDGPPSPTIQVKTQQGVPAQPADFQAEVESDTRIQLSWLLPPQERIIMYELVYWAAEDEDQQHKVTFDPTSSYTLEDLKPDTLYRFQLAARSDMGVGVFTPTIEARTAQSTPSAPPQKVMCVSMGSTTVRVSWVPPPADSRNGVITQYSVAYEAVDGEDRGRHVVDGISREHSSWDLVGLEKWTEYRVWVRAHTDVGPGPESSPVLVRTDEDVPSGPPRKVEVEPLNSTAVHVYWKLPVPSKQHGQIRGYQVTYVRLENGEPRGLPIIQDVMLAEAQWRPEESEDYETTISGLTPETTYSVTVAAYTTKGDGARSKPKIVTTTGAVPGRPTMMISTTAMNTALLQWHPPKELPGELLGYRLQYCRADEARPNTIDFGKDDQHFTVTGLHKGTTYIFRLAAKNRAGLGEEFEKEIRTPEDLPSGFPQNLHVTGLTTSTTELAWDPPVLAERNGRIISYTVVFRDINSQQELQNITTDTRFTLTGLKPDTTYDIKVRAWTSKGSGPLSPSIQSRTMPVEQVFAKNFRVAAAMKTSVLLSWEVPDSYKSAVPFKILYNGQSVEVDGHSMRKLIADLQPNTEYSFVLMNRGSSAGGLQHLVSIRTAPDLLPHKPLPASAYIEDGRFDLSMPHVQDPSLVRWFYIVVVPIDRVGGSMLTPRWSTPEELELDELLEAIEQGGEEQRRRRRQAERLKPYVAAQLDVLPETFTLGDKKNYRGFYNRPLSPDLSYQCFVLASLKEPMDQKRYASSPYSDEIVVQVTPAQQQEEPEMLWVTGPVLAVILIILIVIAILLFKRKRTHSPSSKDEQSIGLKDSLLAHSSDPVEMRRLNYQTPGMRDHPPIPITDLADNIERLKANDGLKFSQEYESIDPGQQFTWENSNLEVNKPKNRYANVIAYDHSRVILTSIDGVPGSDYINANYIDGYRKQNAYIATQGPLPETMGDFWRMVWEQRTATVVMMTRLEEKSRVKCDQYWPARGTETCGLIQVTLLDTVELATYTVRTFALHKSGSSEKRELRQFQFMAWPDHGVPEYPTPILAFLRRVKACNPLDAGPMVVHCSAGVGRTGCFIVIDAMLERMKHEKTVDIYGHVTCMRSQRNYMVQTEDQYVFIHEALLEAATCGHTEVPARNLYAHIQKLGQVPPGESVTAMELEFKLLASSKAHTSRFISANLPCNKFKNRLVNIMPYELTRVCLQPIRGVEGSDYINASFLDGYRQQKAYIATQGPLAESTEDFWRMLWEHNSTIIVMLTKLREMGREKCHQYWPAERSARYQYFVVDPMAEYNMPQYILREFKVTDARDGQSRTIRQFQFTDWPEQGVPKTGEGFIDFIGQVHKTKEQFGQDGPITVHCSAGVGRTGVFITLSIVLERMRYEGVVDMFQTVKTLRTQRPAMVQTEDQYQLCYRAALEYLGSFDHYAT

Compared with `CCCCCNC(=O)[C@H](Cc1ccc(OCC(=O)O)c(C(=O)O)c1)NC(=O)[C@H](CCO)NC(=O)OC(C)(C)C`, `CCCCCNC(=O)[C@H](Cc1ccc(OCC(=O)O)c(C(=O)O)c1)NC(=O)[C@H](C)NC(=O)OC(C)(C)C` is higher in inhibition: 0% for the first, 4% for the second.

Compared with `CCCCCNC(=O)[C@H](Cc1ccc(OC(C(=O)O)C(=O)O)cc1)NC(=O)[C@H](CCc1ccccc1)NC(=O)OC(C)(C)C`, `CCCCCNC(=O)[C@H](Cc1ccc(OC(C(=O)O)C(=O)O)cc1)NC(=O)[C@H](Cc1ccccc1)NC(=O)NC(C)(C)C` is higher in inhibition: 7% for the first, 21% for the second.

`CCCCCNC(=O)[C@H](Cc1ccc(OCC(=O)O)c(C(=O)O)c1)NC(=O)[C@H](Cc1ccccc1)NC(=O)OC(C)(C)C` and `CCCCCNC(=O)[C@H](Cc1ccc(OCC(=O)O)c(C(=O)O)c1)NC(=O)[C@H](Cc1ccccc1)NC(=O)CCOC` are the same in inhibition: 0% for the first, 0% for the second.

`CCCCCNC(=O)[C@H](Cc1ccc(OC(C(=O)O)C(=O)O)cc1)NC(=O)[C@H](Cc1c(F)c(F)c(F)c(F)c1F)NC(=O)OC(C)(C)C` showed an inhibition of 8%.

System: not listed separately
Test: Uptake of 2-DOG (2-deoxyglucose) into L6 myocytes in the presence of half-maximal concentration of insulin at 100 uM
Format: functional, Rattus norvegicus
Method in brief: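 L6 myotubes are exposed to compound at 100 µM with 10 nM insulin, a dose eliciting about 50% of maximal uptake. The initial rate of 2-[3H]deoxyglucose uptake is measured, with L-[14C]glucose marking extracellular space, and normalized to recovered lysate protein. Net insulin-dependent transport with inhibitor is expressed as a percent of that without inhibitor.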

First: CCCCCNC(=O)[C@H](Cc1ccc(OCC(=O)O)c(C(=O)O)c1)NC(=O)[C@H](CCO)NC(=O)OC(C)(C)C
Second: CCCCCNC(=O)[C@H](Cc1ccc(OCC(=O)O)c(C(=O)O)c1)NC(=O)[C@H](C)NC(=O)OC(C)(C)C
The “Control Uptake” value of the first is lower: 74% for the first, 76% for the second.

Compared with `CCCCCNC(=O)[C@H](Cc1ccc(OC(C(=O)O)C(=O)O)cc1)NC(=O)[C@H](CCc1ccccc1)NC(=O)OC(C)(C)C`, `CCCCCNC(=O)[C@H](Cc1ccc(OC(C(=O)O)C(=O)O)cc1)NC(=O)[C@H](Cc1ccccc1)NC(=O)NC(C)(C)C` is lower in “Control Uptake” value: 104% for the first, 93% for the second.

Compared with `CCCCCNC(=O)[C@H](Cc1ccc(OCC(=O)O)c(C(=O)O)c1)NC(=O)[C@H](Cc1ccccc1)NC(=O)OC(C)(C)C`, `CCCCCNC(=O)[C@H](Cc1ccc(OCC(=O)O)c(C(=O)O)c1)NC(=O)[C@H](Cc1ccccc1)NC(=O)CCOC` is lower in “Control Uptake” value: 108% for the first, 89% for the second.

With `CCCCCNC(=O)[C@H](Cc1ccc(OC(C(=O)O)C(=O)O)cc1)NC(=O)[C@H](Cc1c(F)c(F)c(F)c(F)c1F)NC(=O)OC(C)(C)C` the “Control Uptake” value was 100%.

Biological target: T1, Tyrosine-protein phosphatase non-receptor type 11 (Homo sapiens) (UniProt Q06124)
T1 sequence (whole entry): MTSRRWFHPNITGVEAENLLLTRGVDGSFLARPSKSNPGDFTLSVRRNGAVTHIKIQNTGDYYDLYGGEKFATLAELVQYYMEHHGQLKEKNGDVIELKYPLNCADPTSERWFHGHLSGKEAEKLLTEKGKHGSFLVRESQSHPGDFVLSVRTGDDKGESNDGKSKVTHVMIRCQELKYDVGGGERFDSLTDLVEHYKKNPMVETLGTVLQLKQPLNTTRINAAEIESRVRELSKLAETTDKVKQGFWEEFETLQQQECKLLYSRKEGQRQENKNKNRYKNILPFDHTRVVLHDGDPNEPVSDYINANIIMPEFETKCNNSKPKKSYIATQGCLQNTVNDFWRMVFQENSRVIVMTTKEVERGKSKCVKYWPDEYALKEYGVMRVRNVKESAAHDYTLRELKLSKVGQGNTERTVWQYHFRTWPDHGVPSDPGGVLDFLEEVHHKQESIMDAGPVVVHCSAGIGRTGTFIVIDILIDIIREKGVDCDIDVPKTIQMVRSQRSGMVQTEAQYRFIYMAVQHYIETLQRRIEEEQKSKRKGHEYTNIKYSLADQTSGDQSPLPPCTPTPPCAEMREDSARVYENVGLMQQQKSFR
Test: Inhibition of recombinant human phosphatase (SHP-2) at a concentration of 100 uM
Method in brief: as §1

First: CCCCCNC(=O)[C@H](Cc1ccc(OCC(=O)O)c(C(=O)O)c1)NC(=O)[C@H](CCO)NC(=O)OC(C)(C)C
Second: CCCCCNC(=O)[C@H](Cc1ccc(OCC(=O)O)c(C(=O)O)c1)NC(=O)[C@H](C)NC(=O)OC(C)(C)C
The inhibition of the first is higher: 8% for the first, 5% for the second.

Going from `CCCCCNC(=O)[C@H](Cc1ccc(OC(C(=O)O)C(=O)O)cc1)NC(=O)[C@H](CCc1ccccc1)NC(=O)OC(C)(C)C` to `CCCCCNC(=O)[C@H](Cc1ccc(OC(C(=O)O)C(=O)O)cc1)NC(=O)[C@H](Cc1ccccc1)NC(=O)NC(C)(C)C`, the inhibition rises from 0% to 6%.

Compared with `CCCCCNC(=O)[C@H](Cc1ccc(OCC(=O)O)c(C(=O)O)c1)NC(=O)[C@H](Cc1ccccc1)NC(=O)CCOC`, `CCCCCNC(=O)[C@H](Cc1ccc(OC(C(=O)O)C(=O)O)cc1)NC(=O)[C@H](Cc1c(F)c(F)c(F)c(F)c1F)NC(=O)OC(C)(C)C` is lower in inhibition: 2% for the first, 0% for the second.

Biological target: T2, Tyrosine-protein phosphatase non-receptor type 1 (Homo sapiens) (UniProt P18031)
T2 sequence (whole entry): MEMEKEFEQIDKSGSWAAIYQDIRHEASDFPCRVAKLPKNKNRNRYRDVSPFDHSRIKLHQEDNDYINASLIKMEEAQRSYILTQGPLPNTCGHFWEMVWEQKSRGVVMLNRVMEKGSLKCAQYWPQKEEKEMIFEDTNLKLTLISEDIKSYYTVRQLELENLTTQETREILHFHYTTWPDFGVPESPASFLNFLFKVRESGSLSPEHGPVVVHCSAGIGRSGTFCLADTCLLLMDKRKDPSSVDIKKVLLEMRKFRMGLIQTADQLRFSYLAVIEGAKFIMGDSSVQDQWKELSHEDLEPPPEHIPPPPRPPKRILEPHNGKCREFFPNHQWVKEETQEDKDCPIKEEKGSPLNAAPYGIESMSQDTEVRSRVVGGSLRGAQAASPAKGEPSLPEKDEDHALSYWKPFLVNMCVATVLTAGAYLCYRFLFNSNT
Test: Inhibitory activity against human protein tyrosine phosphatase 1B (PTP1B) at a concentration of 1 uM
Method in brief: as §1

Compared with `CCCCCNC(=O)[C@H](Cc1ccc(OCC(=O)O)c(C(=O)O)c1)NC(=O)[C@H](CCO)NC(=O)OC(C)(C)C`, `CCCCCNC(=O)[C@H](Cc1ccc(OCC(=O)O)c(C(=O)O)c1)NC(=O)[C@H](C)NC(=O)OC(C)(C)C` is lower in inhibition: 11% for the first, 8% for the second.

First: CCCCCNC(=O)[C@H](Cc1ccc(OC(C(=O)O)C(=O)O)cc1)NC(=O)[C@H](CCc1ccccc1)NC(=O)OC(C)(C)C
Second: CCCCCNC(=O)[C@H](Cc1ccc(OC(C(=O)O)C(=O)O)cc1)NC(=O)[C@H](Cc1ccccc1)NC(=O)NC(C)(C)C
The inhibition of the first is lower: 2% for the first, 9% for the second.

First: CCCCCNC(=O)[C@H](Cc1ccc(OCC(=O)O)c(C(=O)O)c1)NC(=O)[C@H](Cc1ccccc1)NC(=O)CCOC
Second: CCCCCNC(=O)[C@H](Cc1ccc(OC(C(=O)O)C(=O)O)cc1)NC(=O)[C@H](Cc1c(F)c(F)c(F)c(F)c1F)NC(=O)OC(C)(C)C
The inhibition of the first is higher: 37% for the first, 5% for the second.

Biological target: T2, Tyrosine-protein phosphatase non-receptor type 1 (Homo sapiens)
Test: Inhibitory activity against human protein tyrosine phosphatase 1B (PTP1B) at a concentration of 100 uM
Method in brief: as §1

Going from `CCCCCNC(=O)[C@H](Cc1ccc(OC(C(=O)O)C(=O)O)cc1)NC(=O)[C@H](CCc1ccccc1)NC(=O)OC(C)(C)C` to `CCCCCNC(=O)[C@H](Cc1ccc(OC(C(=O)O)C(=O)O)cc1)NC(=O)[C@H](Cc1ccccc1)NC(=O)NC(C)(C)C`, the inhibition rises from 77% to 86%.

`CCCCCNC(=O)[C@H](Cc1ccc(OC(C(=O)O)C(=O)O)cc1)NC(=O)[C@H](Cc1c(F)c(F)c(F)c(F)c1F)NC(=O)OC(C)(C)C` showed an inhibition of 80%.

Biological target: T2, Tyrosine-protein phosphatase non-receptor type 1 (Homo sapiens)
Test: Inhibitory activity against human protein tyrosine phosphatase 1B (PTP1B) at a concentration of 10 uM
Method in brief: as §1

Going from `CCCCCNC(=O)[C@H](Cc1ccc(OCC(=O)O)c(C(=O)O)c1)NC(=O)[C@H](CCO)NC(=O)OC(C)(C)C` to `CCCCCNC(=O)[C@H](Cc1ccc(OCC(=O)O)c(C(=O)O)c1)NC(=O)[C@H](C)NC(=O)OC(C)(C)C`, the inhibition falls from 45% to 43%.

Going from `CCCCCNC(=O)[C@H](Cc1ccc(OC(C(=O)O)C(=O)O)cc1)NC(=O)[C@H](CCc1ccccc1)NC(=O)OC(C)(C)C` to `CCCCCNC(=O)[C@H](Cc1ccc(OC(C(=O)O)C(=O)O)cc1)NC(=O)[C@H](Cc1ccccc1)NC(=O)NC(C)(C)C`, the inhibition rises from 17% to 40%.

Compared with `CCCCCNC(=O)[C@H](Cc1ccc(OCC(=O)O)c(C(=O)O)c1)NC(=O)[C@H](Cc1ccccc1)NC(=O)CCOC`, `CCCCCNC(=O)[C@H](Cc1ccc(OC(C(=O)O)C(=O)O)cc1)NC(=O)[C@H](Cc1c(F)c(F)c(F)c(F)c1F)NC(=O)OC(C)(C)C` is lower in inhibition: 83% for the first, 25% for the second.
